# Reference: ChEMBL document CHEMBL4732208, “Discovery of novel N-alkylcytidines as promising antimicrobial agents” (Eur J Med Chem, 2021)
# Active and inactive are the calls of the source. The calls are words filed in the database; no cut-off is given here.
# Experiments:
# [1] = test system: Mycolicibacterium smegmatis; assay: Antibacterial activity against Mycobacterium smegmatis mc2155; format: functional
# Method in brief: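 Strains were grown in modified Gause's nutrient medium N 2 at 10⁶ cells/ml. The compound was dissolved in 50% aqueous methanol and added at 10 volume percent of the medium. Controls were untreated cultures, medium with the solvent mixture, and clinical antibiotics.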
# [2] = test system: Mycolicibacterium smegmatis; assay: Antibacterial activity against Mycobacterium smegmatis VKPM Ac-1339; format: functional
# Method in brief: (§1)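 Strains grown in modified Gause's nutrient medium N 2, inoculum 10⁶ cells/ml. Test compound dissolved in 50% aqueous methanol, added at ten volume percent of the medium. Growth controls: medium without additions, medium with solvent mixture, and clinical antibiotics (amikacin, ciprofloxacin, isoniazid, rifampicin, oxacillin, vancomycin).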
# [3] = Cytotoxicity against human A549 cells by MTT assay; format: cell-based
# Method in brief: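 Adherent A549 cells passaged in DMEM with 10% fetal calf serum and 2 mM glutamine, at 37 °C, 5% CO2, 90% humidity. MTT test. CC50 is the concentration that inhibits culture growth by 50%.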
# Staphylococcus aureus [4] = assay: Antibacterial activity against Staphylococcus aureus FDA 209 P; format: functional; method in brief: as §1
# Staphylococcus aureus [5] = assay: Antibacterial activity against Staphylococcus aureus INA 00761; format: functional; method in brief: as §1
# [6] = test system: Leuconostoc mesenteroides; assay: Antibacterial activity against Leuconostoc mesenteroides VKPM B-4177; format: functional; method in brief: as §1
# Micrococcus luteus = assay: Antibacterial activity against Micrococcus luteus NCTC 8340; format: functional; method in brief: as §1
# Bacillus subtilis = assay: Antibacterial activity against Bacillus subtilis ATCC 6633; format: functional; method in brief: as §1
# [7] = Aqueous solubility of compound; format: physicochemical; conditions: buffer
# Aspergillus creber = assay: Antifungal activity against Aspergillus-creber SRX7729180 STG-57 assessed as reduction in fungal growth at 0.1 to 3.5 mM measured for 24 days by drop dilution assay relative to control; format: functional; conditions: dose 0.1-3.5 mM, time 24.0 day
# Method in brief: (§2)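 Drop-dilution method. Suspension plated on CDA with or without compound (screening range 0.1–3.5 mM); 5-fluorocytosine positive control. Incubated at 26 °C. Inhibition % = (Dc−Dt)/Dc × 100 from colony diameters; triplicate, repeated at least twice.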
# [8] = test system: Cladosporium halotolerans; assay: Antifungal activity against Cladosporium-halotolerans SRX7729178 STG-52B assessed as reduction in fungal growth at 0.1 to 3.5 mM measured for 24 days by drop dilution assay relative to control; format: functional; conditions: dose 0.1-3.5 mM, time 24.0 day; method in brief: as §2
# [9] = Chemical stability of compound in pH 7.5 at 5 mg measured after 7 days by TLC analysis; format: physicochemical; conditions: pH 7.5, 168 h, time 7 day
# Method in brief: (§3)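 Compound incubated at 37 °C in 0.2 M glycine/HCl (pH 2.2), 0.1 M potassium phosphate (pH 7.5) or 0.2 M glycine/NaOH (pH 9.0). Followed for 24 h and up to over a week.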
# [10] = Chemical stability of compound in pH 9 at 5 mg measured after 24 hrs by TLC analysis; format: physicochemical; conditions: pH 9, 24 h; method in brief: as §3
# Alternaria chartarum = assay: Antifungal activity against Ulocladium chartarum SRX7729176 STG-36 assessed as reduction in fungal growth at 0.1 to 3.5 mM measured for 24 days by drop dilution assay relative to control; format: functional; conditions: dose 0.1-3.5 mM, time 24.0 day; method in brief: as §2
# Aspergillus versicolor [11] = assay: Antifungal activity against Aspergillus versicolor SRX7729174 STG-25G assessed as reduction in fungal growth at 0.1 to 3.5 mM measured for 24 days by drop dilution assay relative to control; format: functional; conditions: dose 0.1-3.5 mM, time 24.0 day; method in brief: as §2
# [12] = Metabolic stability in human serum assessed as half life at 100 mM measured for 24 hrs by HPLC/TLC analysis; format: ADME, cell-free
# [13] = test system: Cladosporium parahalotolerans; assay: Antifungal activity against Cladosporium-parahalotolerans SRX7729188 STG-93B assessed as reduction in fungal growth at 0.1 to 3.5 mM measured for 24 days by drop dilution assay relative to control; format: functional; conditions: dose 0.1-3.5 mM, time 24.0 day; method in brief: as §2
# Aspergillus = assay: Antifungal activity against Aspergillus SRX7729186 STG-93W assessed as reduction in fungal growth at 0.1 to 3.5 mM measured for 24 days by drop dilution assay relative to control; format: functional; conditions: dose 0.1-3.5 mM, time 24.0 day; method in brief: as §2
# [14] = Chemical stability of compound in pH 2.2 at 5 mg measured after 7 days by TLC analysis; format: physicochemical; conditions: pH 2.2, 168 h, time 7 day; method in brief: as §3
# Aspergillus amoenus = assay: Antifungal activity against Aspergillus-amoenus SRX7729194 STG-106 assessed as reduction in fungal growth at 0.1 to 3.5 mM measured for 24 days by drop dilution assay relative to control; format: functional; conditions: dose 0.1-3.5 mM, time 24.0 day; method in brief: as §2
# Aspergillus versicolor [15] = assay: Antifungal activity against Aspergillus versicolor SRX7729182 STG-25G assessed as reduction in fungal growth at 0.1 to 3.5 mM measured for 24 days by drop dilution assay relative to control; format: functional; conditions: dose 0.1-3.5 mM, time 24.0 day; method in brief: as §2
SMILES,MIC [1] [µM],MIC [2] [µM],CC50 [3] [µM],MIC (Staphylococcus aureus [4]) [µM],MIC (Staphylococcus aureus [5]) [µM],MIC [6] [µM],MIC (Micrococcus luteus) [µM],MIC (Bacillus subtilis) [µM],other results
CO[C@H]1/C=C/O[C@@]2(C)Oc3c(C)c(O)c4c(O)c(c(/C=N/N5CCN(C)CC5)c(O)c4c3C2=O)NC(=O)/C(C)=C\C=C\[C@H](C)[C@H](O)[C@@H](C)[C@@H](O)[C@@H](C)[C@H](OC(C)=O)[C@@H]1C [RIFAMPIN],5,10,–,–,–,–,–,–,–
O=c1nc(NCCCCc2ccccc2)ccn1[C@H]1C[C@H](O)[C@@H](CO)O1,> 200,> 200,90,> 200,> 200,> 200,> 200,> 200,–
CCCCCCNc1nc(=O)n([C@H]2C[C@H](O)[C@@H](CO)O2)cc1C,> 200,> 200,90,> 200,> 200,> 200,> 200,> 200,–
CCCCCCCCNc1ccn([C@@H]2O[C@H](CO)[C@@H](O)[C@H]2O)c(=O)n1,> 200,> 200,90,> 200,> 200,> 200,> 200,> 200,–
Cc1cn([C@H]2C[C@H](O)[C@@H](CO)O2)c(=O)nc1NCCc1ccccc1,> 200,> 200,90,> 200,> 200,> 200,> 200,> 200,–
CCCCCCCCCCNc1nc(=O)n([C@H]2C[C@H](OC(=O)OCCOCCOCCO)[C@@H](CO)O2)cc1C,54,54,90,54,54,90,> 45,90,solubility [7]: Soluble; inhibition (Aspergillus creber): inactive; inhibition [8]: inactive; Stabilty [9]: Stable; Stabilty [10]: Stable; inhibition (Alternaria chartarum): inactive; inhibition (Aspergillus versicolor [11]): inactive; half-life [12]: ≥ 24 h; inhibition [13]: inactive; inhibition (Aspergillus): inactive; Stabilty [14]: Stable; inhibition (Aspergillus amoenus): inactive; inhibition (Aspergillus versicolor [15]): inactive
NNC(=O)c1ccncc1 [ISONIAZID],29,2,–,–,–,–,–,–,–
CN[C@H](CC(C)C)C(=O)N[C@H]1C(=O)N[C@@H](CC(N)=O)C(=O)N[C@H]2C(=O)N[C@H]3C(=O)N[C@H](C(=O)N[C@H](C(=O)O)c4cc(O)cc(O)c4-c4cc3ccc4O)[C@H](O)c3ccc(c(Cl)c3)Oc3cc2cc(c3O[C@@H]2O[C@H](CO)[C@@H](O)[C@H](O)[C@H]2O[C@H]2C[C@](C)(N)[C@H](O)[C@H](C)O2)Oc2ccc(cc2Cl)[C@H]1O [VANCOMYCIN],–,–,–,–,–,> 275,–,–,–
CCCCCCCCCCNc1ccn([C@H]2C[C@H](O)[C@@H](CO)O2)c(=O)n1,140,140,200,> 140,> 140,140,140,140,–
O=C(O)c1cn(C2CC2)c2cc(N3CCNCC3)c(F)cc2c1=O [CIPROFLOXACIN],15,12,–,3,12,–,–,–,–
Cc1onc(-c2ccccc2)c1C(=O)N[C@@H]1C(=O)N2[C@@H]1SC(C)(C)[C@@H]2C(=O)O [OXACILLIN],–,–,–,2.5,80,–,–,–,–
